In ChEMBL document CHEMBL4513216, “Probing the Open Global Health Chemical Diversity Library for Multistage-Active Starting Points for Next-Generation Antimalarials” (ACS Infect Dis, 2020):

Assay: Toxicity liver stage against HepG2, at 10uM
Type: cell-based
Set-up: test concentration 10 uM, cell line HepG2-A16-CD81EGFP
Details: human, HepG2-A16-CD81EGFP cells; read-out: INHIBITION
Summary of the method: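 Uninfected HepG2-A16-CD81EGFP cells, 3 × 10^3 per well, 1536-well, plated on prespotted compound at 10 μM final, parasite-free screening media added to match infected plates; puromycin 10 μM positive, DMSO 0.5% negative; run in parallel with 48 h PbLuc assay at 37 °C, 5% CO2; viability by CellTiter-Glo luminescence, normalized to controls.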

| SMILES | cytotoxicity at 10 µM |
| --- | --- |
| CCCN(CCC)C1(Cc2cc(-c3cccc(O)c3)on2)COC1 | -1.19% |
| O=C(Cc1ccccc1)NC[C@H]1Cn2ccnc2CO1 | 0.148% |
| COCCN1C[C@@H]2CN(S(=O)(=O)c3cccs3)C[C@@H]2C1=O | 0.258% |
| COCc1ncn2c1CN(C(=O)Nc1ccccc1)CC2 | 0.763% |
| Cn1cccc1CN1CCc2ncnc(-c3cccnc3)c2CC1 | 9.03% |
| COCCO[C@H]1CCN(C(=O)c2ccco2)[C@H]1Cc1cnn(C)c1 | 2.4% |
| O=C(c1ccccc1)N1CC[C@H]2C[C@@H](c3nccs3)O[C@@H]2C1 | -5.44% |
| CNc1nccnc1C1CN(C(=O)c2cc[nH]n2)CCO1 (stereo not given) | -12.3% |
| COCCNC(=O)c1cc(C)nc(C2CCN(C)CC2)n1 | -2.48% |
| CCC(=O)N1CCC(c2nc3c(c(NC)n2)CN(C)CC3)C1 (stereo not given) | -3.74% |
| O=C(CC1CCCC1)N1CCOC(c2nc(-c3ncccn3)no2)C1 (stereo not given) | -13.2% |
| CNC(=O)Nc1cnc2cc(Cl)ccc2c1O | -30% |
| Cc1nccn1-c1cncc(C2CCCN2Cc2cccnc2)n1 (stereo not given) | -20.4% |
| O=C(CSc1nnc(N2CCCC2)s1)NC(=O)Nc1ccccc1 | 3.59% |
| COc1ccccc1C1(CNc2cn[nH]c(=O)c2Cl)CC1 | 54.8% |
| CN1CCN(C2CCN(Cc3cn4ccccc4n3)CC2)C1=O | 19.1% |
| Cc1ccc(CN(C)C(=O)CN2CCc3ccccc3C2)o1 | -6.9% |
| COc1ncnc(N(C)C)c1NC(=O)c1cscc1C | -1.7% |
| Cc1nn(C)c(N(C)C)c1CNCc1cccc(Br)c1 | -7.98% |
| Cc1cccc(C(=O)N2CCN(c3ccccc3F)CC2)n1 | 1.83% |
| COC(=O)C(C)(C)NC(=O)C1CC(=O)N(CC(C)C)C1 (stereo not given) | -152% |
| N#Cc1ncn(CCC(=O)Nc2cc(Cl)ccc2Cl)n1 | -161% |
| Clc1cncc(N2CCCC2c2nnc3n2CCCCC3)n1 (stereo not given) | -7.44% |

| SMILES | cytotoxicity at 10 µM |
| --- | --- |
| CCC(NC(=O)Nc1ccc(OC)c(C)c1)c1noc(C)n1 (stereo not given) | -12% |
| CC(C)S(=O)(=O)Cc1cccc(NC(=O)c2ccc[nH]2)c1 | -0.118% |
| CC(C)c1nc(C2CCCN2c2cnc3ccccc3n2)no1 (stereo not given) | -3.13% |
| Cc1csc2ncc(-c3ccnc(N4CCC[C@@H]4CO)n3)c(=O)n12 | -11.3% |
| CCCn1ncnc1C(C)NC(=O)C1CCN(C(=O)C2CC2)CC1 (stereo not given) | -147% |
| COc1cc2c(cc1CN1CCC3(CCCN(C)C3=O)C1)OCCO2 (stereo not given) | 6.33% |
| CC(C)(CN1CCC2(CCNCC2)CC1)N1CCOCC1 | -148% |
| Cc1c(C(=O)N2CCC(O)(CN(C)C)C2)c2cc(O)ccc2n1C (stereo not given) | -120% |
| O=C(NCc1csc(-c2cccs2)n1)C1NCCc2[nH]cnc21 (stereo not given) | -0.798% |
| Cc1cnc(N2CCCC3(CCOCC3)C2)nc1 | -116% |
| CC(C)C[C@H]1CN(c2nc3c(cc2C(N)=O)CCC3)CC[C@@]1(C)O | -4.51% |
| O=C(CC1COCCN1)N1CCCN(C2Cc3ccccc3C2)CC1 (stereo not given) | -139% |
| O=C(c1scc2c1OCCO2)N1CCOC(Cc2cccc(F)c2)C1 (stereo not given) | 4.78% |
| CCn1c(Cn2cncn2)nnc1C1CCN(Cc2ccncc2)CC1 | 12.3% |
| Cc1cc(F)ccc1OC1(C(=O)O)CCN(Cc2ccncc2)CC1 | -8.31% |
| NC(=O)CSc1nccc(-c2ccc3c(c2)OCO3)n1 | -7.38% |
| Cc1nc(C(C)C)sc1C(=O)NCCn1nc2ccccn2c1=O | -12% |
| Cc1nc(C)n(CC2CCCCN2CCC(=O)Nc2cc(C)on2)n1 (stereo not given) | -2.86% |
| CNC(=O)[C@@H](c1ccccc1OC)N1CCC[C@H]1C(=O)NC(C)(C)C | -6.67% |
| CCS(=O)(=O)N1CCCC2(CCCN2Cc2cccc(F)c2)C1 (stereo not given) | -141% |
| O=C(c1ccccc1)N1CCC2(CCCN2c2ncccn2)CC1 | -127% |
| CN(C)S(=O)(=O)N1C[C@@H]2C[C@H](C(=O)Nc3ccccc3)[C@H](C1)O2 | 5.86% |
